Laboratory results published in paper PMC7901021 (ACS chemical biology, 2021).

What was measured:
MONOMAC6 and NB4 cells = details: cited from earlier work
FTO [1] = target: T1, FTO (Homo sapiens, UniProt Q9C0B1); details: read-out: reported IC50 against FTO; cited from earlier work
ALKBH5 [2] = target: T2, ALKBH5 (Homo sapiens, UniProt Q6P6C2); details: cited from earlier work
[3] = precipitation in assay buffer; assay type: physicochemical; details: dose response could not be determined
[4] = system: healthy human neural stem cells (hNSCs) neurospheres; assay: neurosphere formation assay; assay type: cell-based; details: 20 μM
In short: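 Normal human neural stem cells were grown as neurospheres and treated with the test compound at 20 μM for 2 days. Neurospheres were imaged by bright field and sized by ImageJ, with more than 50 neurospheres per group. Comparisons by Student's t test.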

[5] = system: GBM-6 patient-derived GSC neurospheres; assay: neurosphere formation assay; assay type: cell-based, human; details: GBM-6, 20 μM, 2 days
In short: (§1)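 Neurospheres of patient-derived glioblastoma stem cell lines, with normal human neural stem cells run alongside, were exposed to 20 μM test compound for 2 days. Wells were imaged by bright field, and neurosphere size was quantified by image analysis from more than 50 neurospheres per group. Groups were compared by Student's t test.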

[6] = system: m6A and m6Am levels in GSCs; assay: quantification of m6A and m6Am by HPLC-MS/MS/MS; assay type: cell-based, human
[7] = system: GSC-23 patient-derived GSC neurospheres; assay: neurosphere formation assay; assay type: cell-based, human; details: GSC-23, 20 μM, 2 days
In short: as §1

[8] = system: m6A mRNA levels in TS576 cells; assay: m6A dot blot assay of purified mRNA; assay type: cell-based, human; details: 30 μM, does not distinguish m6A and m6Am
In short: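 TS576 patient-derived GSCs were treated with the test compound or DMSO, and mRNA was purified from them. m6A in the mRNA was assessed by dot blot. shControl versus shFTO knockdown in TS576 served as the reference for m6A change.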

FTO [9] = target: T1, FTO; assay: steady-state inhibition kinetics; assay type: biochemical; details: vmax independent of inhibitor concentration; substrate 0-10 μM
FTO [10] = target: T1, FTO; assay: m6A7-Broccoli fluorescence enzymatic inhibition assay; assay type: biochemical; details: for preference for FTO over ALKBH5: FTO vs ALKBH5 IC50
[11] = system: TS576 patient-derived GSC neurospheres; assay: neurosphere formation assay; assay type: cell-based, human; details: 2 days
ALKBH5 [12] = target: T2, ALKBH5; assay: m6A7-Broccoli fluorescence enzymatic inhibition assay; assay type: biochemical; details: for selectivity between FTO and ALKBH5 (in words): comparison of IC50 toward both demethylases
[13] = system: orthotopically transplanted GSC tumors; details: cited from earlier work

T2 sequence (Q6P6C2 whole entry): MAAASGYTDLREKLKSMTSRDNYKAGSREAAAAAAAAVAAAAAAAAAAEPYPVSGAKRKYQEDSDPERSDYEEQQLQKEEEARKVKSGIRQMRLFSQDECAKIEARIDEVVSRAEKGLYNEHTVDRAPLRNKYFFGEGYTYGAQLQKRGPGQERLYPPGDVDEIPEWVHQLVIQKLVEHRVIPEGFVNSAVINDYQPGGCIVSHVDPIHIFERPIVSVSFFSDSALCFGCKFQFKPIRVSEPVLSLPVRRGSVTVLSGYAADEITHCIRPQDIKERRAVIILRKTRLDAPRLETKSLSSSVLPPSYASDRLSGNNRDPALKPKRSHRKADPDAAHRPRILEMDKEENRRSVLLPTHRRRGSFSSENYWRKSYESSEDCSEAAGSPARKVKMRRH
T1 sequence (Q9C0B1 whole entry): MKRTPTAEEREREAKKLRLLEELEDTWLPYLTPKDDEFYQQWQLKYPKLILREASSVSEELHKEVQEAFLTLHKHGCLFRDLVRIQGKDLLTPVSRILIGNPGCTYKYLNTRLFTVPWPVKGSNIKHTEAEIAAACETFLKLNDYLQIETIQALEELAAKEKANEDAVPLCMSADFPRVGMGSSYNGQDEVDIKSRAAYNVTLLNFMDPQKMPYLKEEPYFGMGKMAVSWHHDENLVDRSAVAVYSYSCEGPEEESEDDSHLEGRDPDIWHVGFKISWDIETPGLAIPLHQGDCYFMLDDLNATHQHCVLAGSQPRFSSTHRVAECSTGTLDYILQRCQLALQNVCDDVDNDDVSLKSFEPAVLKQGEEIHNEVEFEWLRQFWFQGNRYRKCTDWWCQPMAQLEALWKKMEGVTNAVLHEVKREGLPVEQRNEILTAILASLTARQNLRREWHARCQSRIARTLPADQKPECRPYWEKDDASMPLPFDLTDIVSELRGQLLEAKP

Compound: Cc1noc(C)c1-c1cc(Cl)c(Nc2ccccc2C(=O)O)c(Cl)c1 [FB23]
- cellular uptake (MONOMAC6 and NB4 cells): poor cellular uptake

Compound: Cc1noc(C)c1-c1cc(Cl)c(Nc2ccccc2C(=O)NO)c(Cl)c1 [FB23–2]
- cellular concentration relative to FB23 (MONOMAC6 and NB4 cells; MONOMAC6 and NB4 cells): 3−10 ×
- IC50 (FTO [1]): 2.6 µM
- inhibition of FTO at 50 μM (stated as selectivity against ALKBH5) (ALKBH5 [2]): little to no inhibition

Compound: COc1ncc(-c2cccc(OCc3ccccc3)c2)cn1 [FTO-03]
- precipitation in assay buffer [3]: significant precipitation

Compound: COc1ncc(-c2ccc3nc(N)sc3c2)cn1 [FTO-04]
- size of neurospheres [4]: no alteration in neurosphere size
- size of neurospheres [5]: significantly decrease the size of neurospheres
- increase in m6A levels relative to DMSO control [6]: ~ 1.4 ×
- increase in m6Am levels relative to DMSO control [6]: ~ 3.2 ×
- size of neurospheres [7]: significantly decrease the size of neurospheres
- m6A mRNA levels relative to DMSO control (dot blot) [8]: increased
- mechanism of inhibition (FTO [9]): competitive mechanism of inhibition
- potency toward FTO relative to MA (FTO [10]; ratio of IC50 to MA (12.5 μM)): approximately 4 ×
- size of neurospheres ([11]; TS576, 20 μM): significantly decrease the size of neurospheres
- size of neurospheres vs vehicle control ([11]; TS576, 30 μM): significant reduction in size of the neurospheres

Compound: COc1ccc2cc(-c3cncnc3)ccc2c1 [FTO-05]
- IC50 (ALKBH5 [12]): > 40 µM
- inhibition of ALKBH5 at the highest concentration measured (ALKBH5 [12]): no measurable inhibition
- preference for FTO over ALKBH5 (FTO [10]): ≥ 5 fold

Compound: COc1ncc(-c2ccc(CO)c(OC)c2)cn1 [FTO-06]
- preference for FTO over ALKBH5 (FTO [10]): ≥ 5 fold

Compound: Cc1ccc2cc(-c3cncnc3)ccc2n1 [FTO-07]
- inhibition of ALKBH5 at the highest concentration measured (ALKBH5 [12]): no measurable inhibition

Compound: COc1ccc2cc(-c3cnc(OC)nc3)ccc2c1 [FTO-08]
- selectivity between FTO and ALKBH5 (in words) (ALKBH5 [12]): equivalent inhibitors toward both demethylases

Compound: Nc1ncc(-c2cccc(Nc3ccccc3)c2)cn1 [FTO-09]
- potency toward ALKBH5 over FTO (ALKBH5 [12]; ALKBH5 vs FTO IC50): ~10 times
- selectivity between FTO and ALKBH5 (in words) (ALKBH5 [12]): distinct preference toward ALKBH5 over FTO

Compound: Nc1ncc(-c2ccc3cc(O)ccc3c2)cn1 [FTO-10]
- selectivity between FTO and ALKBH5 (in words) (ALKBH5 [12]): equivalent inhibitors toward both demethylases

Compound: COc1ncc(-c2ccc3nc(C)ccc3c2)cn1 [FTO-11]
- selectivity between FTO and ALKBH5 (in words) (ALKBH5 [12]): equivalent inhibitors toward both demethylases

Compound: COc1ccc2cc(-c3cnc(N)nc3)ccc2c1 [FTO-12]
- IC50 (ALKBH5 [12]): > 40 µM
- inhibition of ALKBH5 at the highest concentration measured (ALKBH5 [12]): no measurable inhibition
- preference for FTO over ALKBH5 (FTO [10]): ≥ 5 fold

Compound: Nc1ncc(-c2cccc(OCc3ccccc3)c2)cn1 [FTO-13]
- selectivity between FTO and ALKBH5 (in words) (ALKBH5 [12]): distinct preference toward ALKBH5 over FTO

Compound: COCCNc1ncc(-c2ccc3cc(OC)ccc3c2)cn1 [FTO-15]
- precipitation in assay buffer [3]: significant precipitation

Compound: COCCNc1ncc(-c2ccc(OCc3ccccc3)cc2)cn1 [FTO-18]
- inhibition of ALKBH5 at the highest concentration measured (ALKBH5 [12]): no measurable inhibition

Compound: COCCNc1ncc(-c2ccc3nc(C)ccc3c2)cn1 [FTO-19]
- selectivity between FTO and ALKBH5 (in words) (ALKBH5 [12]): equivalent inhibitors toward both demethylases

Compound: COCCNc1ncc(-c2ccc(CO)c(OC)c2)cn1 [FTO-20]
- preference for FTO over ALKBH5 (FTO [10]): ≥ 5 fold

Compound: Cc1ccc(Cl)c(Nc2ccccc2C(=O)O)c1Cl [MA, meclofenamic acid]
- lifespan ([13]; intracranial GSC xenograft mice): prolong lifespan
- tumor progression in vivo ([13]; orthotopically transplanted GSC tumors): prevented tumor progression in vivo
- inhibition of FTO at 50 μM (stated as selectivity against ALKBH5) (ALKBH5 [2]): little to no inhibition
